pIC50, pKi: −log10 of the molar value. Where a SMILES comes first, the peptide text is derived from it. [ ]: non-standard residue; d: D form. Hyp = O=C(O)[C@@H]1C[C@@H](O)CN1
Columns and labels:
[1] = biological target: T1, Solute carrier family 15 member 1 (Rattus norvegicus, UniProt P51574); assay: Ratio of compound effect for substrate activity at PEPT1 in Sprague-Dawley rat jejunum assessed as effective permeability in absence of non-metabolized PEPT1 substrate Gly-Sar to compound effect for substrate activity at PEPT1 in Sprague-Dawley rat jejunum assessed as effective permeability in presence of non-metabolized PEPT1 substrate Gly-Sar; assay type: ADME
T1 sequence (P51574 whole entry): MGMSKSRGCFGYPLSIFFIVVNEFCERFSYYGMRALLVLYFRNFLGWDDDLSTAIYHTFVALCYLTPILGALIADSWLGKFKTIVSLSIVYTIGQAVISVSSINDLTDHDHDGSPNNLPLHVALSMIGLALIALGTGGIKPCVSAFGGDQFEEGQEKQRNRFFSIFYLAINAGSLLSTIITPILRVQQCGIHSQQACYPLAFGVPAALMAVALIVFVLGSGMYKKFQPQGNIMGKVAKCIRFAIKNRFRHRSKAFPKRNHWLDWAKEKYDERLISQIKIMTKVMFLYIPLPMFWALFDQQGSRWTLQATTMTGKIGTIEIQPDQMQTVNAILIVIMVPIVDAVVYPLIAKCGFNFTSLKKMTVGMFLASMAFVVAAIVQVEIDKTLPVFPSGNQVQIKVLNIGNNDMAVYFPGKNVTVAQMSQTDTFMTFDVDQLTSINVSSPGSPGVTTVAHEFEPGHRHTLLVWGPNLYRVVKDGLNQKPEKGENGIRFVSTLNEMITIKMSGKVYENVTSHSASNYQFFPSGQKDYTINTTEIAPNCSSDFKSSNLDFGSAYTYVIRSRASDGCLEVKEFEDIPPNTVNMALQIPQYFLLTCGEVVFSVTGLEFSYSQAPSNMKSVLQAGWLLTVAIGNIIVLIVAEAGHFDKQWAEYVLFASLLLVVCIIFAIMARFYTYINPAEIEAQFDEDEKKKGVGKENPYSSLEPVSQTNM

[2] = biological target: T1, Solute carrier family 15 member 1; assay: Substrate activity at PEPT1 in Sprague-Dawley rat jejunum assessed as effective permeability at 5 mM measured after 15 to 120 mins by HPLC analysis; assay type: ADME, tissue-based; conditions: 5000 µM
Outline: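 In situ single-pass jejunal perfusion in fasted (12 h) male SD rats anaesthetised with urethane 1.5 g/kg i.p. About 10 cm of jejunum was perfused at 0.2 mL/min with pH 6.0 HEPES buffer containing 5 mM compound. Outflow was collected 15–120 min after steady state and assayed by HPLC. Peff was calculated from outlet/inlet concentration and volume ratios and segment radius and length.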

[3] = biological target: T2, Solute carrier family 15 member 1 (Homo sapiens, UniProt P46059); assay: Substrate activity at PEPT1 in human Caco2 cells assessed as inhibition of Gly-Sar uptake measured after 10 mins by UPLC-MS/MS analysis; assay type: cell-based
T2 sequence (P46059 whole entry): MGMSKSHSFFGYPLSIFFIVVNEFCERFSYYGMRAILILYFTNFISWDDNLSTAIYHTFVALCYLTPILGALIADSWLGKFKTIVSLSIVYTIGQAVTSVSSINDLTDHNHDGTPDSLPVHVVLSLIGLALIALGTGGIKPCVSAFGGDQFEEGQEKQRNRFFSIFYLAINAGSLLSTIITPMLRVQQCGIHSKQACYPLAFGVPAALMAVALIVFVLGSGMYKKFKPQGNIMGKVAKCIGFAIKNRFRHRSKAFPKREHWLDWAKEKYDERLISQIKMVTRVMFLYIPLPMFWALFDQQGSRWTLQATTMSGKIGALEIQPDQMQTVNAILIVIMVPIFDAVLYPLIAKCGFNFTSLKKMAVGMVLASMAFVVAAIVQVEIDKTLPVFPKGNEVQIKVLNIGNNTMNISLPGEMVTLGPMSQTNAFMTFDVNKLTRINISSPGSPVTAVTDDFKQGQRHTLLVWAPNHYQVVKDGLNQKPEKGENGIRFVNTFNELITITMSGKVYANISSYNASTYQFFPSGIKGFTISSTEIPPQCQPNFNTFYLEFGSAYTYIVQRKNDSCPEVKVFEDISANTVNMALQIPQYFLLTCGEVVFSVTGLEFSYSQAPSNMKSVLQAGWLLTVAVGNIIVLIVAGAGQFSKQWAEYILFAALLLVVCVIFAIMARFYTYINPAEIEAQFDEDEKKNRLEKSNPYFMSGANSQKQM
Outline: (§1)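 Caco-2 cells with 0.5 mM Gly-Sar probe substrate and competitor at 0.5–50 mM. IC50 by nonlinear fitting; n=3.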

[4] = biological target: T2, Solute carrier family 15 member 1; assay: Substrate activity at PEPT1 in human Caco2 cells assessed as inhibition of Gly-Sar uptake by LC-MS/MS analysis; assay type: cell-based; outline: as §1
[5] = biological target: T2, Solute carrier family 15 member 1; assay: Substrate activity at PEPT1 in human Caco2 cells assessed as protein-mediated drug uptake at 0.5 mM measured after 10 mins in pH 7.4 HBSS buffer by UPLC-MS/MS analysis; assay type: ADME, cell-based; conditions: caco-2, pH 7.4, 10 min, 500 µM
Outline: (§2)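 Caco-2 cells incubated 10 min with 0.5 mM compound in HBSS at pH 6.0 or pH 7.4, washed three times in ice-cold PBS pH 7.4, homogenised. Protein by DC assay; drug by UPLC-MS/MS; n=3.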

[6] = Oral bioavailability in rat; assay type: ADME, organism-based; conditions: in vivo
[7] = biological target: T2, Solute carrier family 15 member 1; assay: Substrate activity at PEPT1 in human Caco2 cells assessed as protein-mediated drug uptake at 0.5 mM measured after 10 mins in pH 6 HBSS buffer by UPLC-MS/MS analysis; assay type: ADME, cell-based; conditions: caco-2, pH 6, 10 min, 500 µM; outline: as §2

- Ratio [1]: 7.3
- Peff [2]: Permeable
- pIC50 [3]: 2.75
- pKi [4]: 2.60
- Drug uptake [5]: Not Active
- bioavailability [6]: ≤ 100%
- Drug uptake [7]: Active
Structure (SMILES): O=C(O)[C@H](CO)NC(=O)[C@@H]1C[C@@H](O)CN1 (H-[Hyp]-Ser-OH)

— ChEMBL document CHEMBL4373712, “Bioactivatable Pseudotripeptidization of Cyclic Dipeptides To Increase the Affinity toward Oligopeptide Transporter 1 for Enhanced Oral Absorption: An Application to Cyclo(l-Hyp-l-Ser) (JBP485)” (J Med Chem, 2019)
